Values after ≈ are worked out from the molar mass of the structure shown.
Experiments:
Assay type in all cases: functional
Staphylococcus aureus [1] = assay: In vitro inhibitory activity against Staphylococcus aureus (EryRi 011GO25i)
Summary of the method: (§1)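 Two-fold agar dilution on Mueller-Hinton agar (pH 7.4). Inoculum from overnight plate cultures suspended in Mueller-Hinton broth, adjusted to 10^9 CFU/mL, diluted 1:200 and spotted by multipoint inoculator at about 10^4 CFU/spot. Plates incubated 37 °C for 20 h. MIC taken as lowest concentration with no visible growth.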

Streptococcus pneumoniae [2] = assay: In vitro inhibitory activity against Streptococcus pneumoniae (032UC1); summary of the method: as §1
Streptococcus pneumoniae [3] = assay: In vitro inhibitory activity against Streptococcus pneumoniae (EryRc 030SJ1); summary of the method: as §1
Haemophilus influenzae [4] = assay: In vitro inhibitory activity against Haemophilus influenzae (351HT3); summary of the method: as §1
Streptococcus pyogenes = assay: In vitro inhibitory activity against Streptococcus pyogenes (02A1UC1); summary of the method: as §1
Streptococcus pneumoniae [5] = assay: In vitro inhibitory activity against Streptococcus pneumoniae (EryRi 030SJ5i); summary of the method: as §1
[6] = tested on: Staphylococcus epidermidis; assay: In vitro inhibitory activity against Staphylococcus epidermidis (EryRi 012GO11i); summary of the method: as §1
Haemophilus influenzae [7] = assay: In vitro inhibitory activity against Haemophilus influenzae (351CB12); summary of the method: as §1
Staphylococcus aureus [8] = assay: In vitro inhibitory activity against Staphylococcus aureus (011UC4); summary of the method: as §1
Staphylococcus aureus [9] = assay: In vitro inhibitory activity against Staphylococcus aureus (EryRc 011CB20); summary of the method: as §1
Escherichia coli = assay: In vitro inhibitory activity against Escherichia coli (250 UC5); summary of the method: as §1

| MIC (Staphylococcus aureus [1]) | MIC (Streptococcus pneumoniae [2]) | MIC (Streptococcus pneumoniae [3]) | MIC (Haemophilus influenzae [4]) | MIC (Streptococcus pyogenes) | MIC (Streptococcus pneumoniae [5]) | MIC [6] | MIC (Haemophilus influenzae [7]) | MIC (Staphylococcus aureus [8]) | MIC (Staphylococcus aureus [9]) | MIC (Escherichia coli) | SMILES |
| --- | --- | --- | --- | --- | --- | --- | --- | --- | --- | --- | --- |
| 0.15 µg/mL (≈ 0.201 µM) | 0.02 µg/mL (≈ 0.0268 µM) | 5 µg/mL (≈ 6.7 µM) | 1.2 µg/mL (≈ 1.61 µM) | 0.02 µg/mL (≈ 0.0268 µM) | 0.15 µg/mL (≈ 0.201 µM) | 0.15 µg/mL (≈ 0.201 µM) | 1.2 µg/mL (≈ 1.61 µM) | 0.08 µg/mL (≈ 0.107 µM) | 40 µg/mL (≈ 53.6 µM) | 40 µg/mL (≈ 53.6 µM) | CC[C@H]1OC(=O)[C@H](C)C(=O)[C@H](C)[C@@H](O[C@@H]2O[C@H](C)C[C@H](N(C)C)[C@H]2O)[C@](C)(OC)C[C@@H](C)C(=O)[C@H](C)[C@H]2N(NCCCc3ccccc3)C(=O)O[C@]12C |
| 40 µg/mL (≈ 63.7 µM) | 5 µg/mL (≈ 7.96 µM) | 40 µg/mL (≈ 63.7 µM) | 40 µg/mL (≈ 63.7 µM) | 2.5 µg/mL (≈ 3.98 µM) | 40 µg/mL (≈ 63.7 µM) | 40 µg/mL (≈ 63.7 µM) | 40 µg/mL (≈ 63.7 µM) | 40 µg/mL (≈ 63.7 µM) | 40 µg/mL (≈ 63.7 µM) | 40 µg/mL (≈ 63.7 µM) | CC[C@H]1OC(=O)[C@H](C)C(=O)[C@H](C)[C@@H](O[C@@H]2O[C@H](C)C[C@H](N(C)C)[C@H]2O)[C@](C)(OC)C[C@@H](C)C(=O)[C@@H](C)[C@H]2N(N)C(=O)O[C@]12C |
| 10 µg/mL (≈ 14.2 µM) | 0.6 µg/mL (≈ 0.852 µM) | 40 µg/mL (≈ 56.8 µM) | 40 µg/mL (≈ 56.8 µM) | 0.6 µg/mL (≈ 0.852 µM) | 20 µg/mL (≈ 28.4 µM) | 2.5 µg/mL (≈ 3.55 µM) | 40 µg/mL (≈ 56.8 µM) | 1.2 µg/mL (≈ 1.7 µM) | 40 µg/mL (≈ 56.8 µM) | 40 µg/mL (≈ 56.8 µM) | CC[C@H]1OC(=O)[C@H](C)C(=O)[C@H](C)[C@@H](O[C@@H]2O[C@H](C)C[C@H](N(C)C)[C@H]2O)[C@](C)(OC)C[C@@H](C)/C(=N\OC[C@@H](N)C(=O)OC)[C@H](C)[C@@H](O)[C@]1(C)O |
| 5 µg/mL (≈ 6.97 µM) | 0.15 µg/mL (≈ 0.209 µM) | 40 µg/mL (≈ 55.8 µM) | 40 µg/mL (≈ 55.8 µM) | 0.15 µg/mL (≈ 0.209 µM) | 10 µg/mL (≈ 13.9 µM) | 1.2 µg/mL (≈ 1.67 µM) | 20 µg/mL (≈ 27.9 µM) | 0.6 µg/mL (≈ 0.837 µM) | 40 µg/mL (≈ 55.8 µM) | 40 µg/mL (≈ 55.8 µM) | CC[C@H]1OC(=O)[C@H](C)C(=O)[C@H](C)[C@@H](O[C@@H]2O[C@H](C)C[C@H](N(C)C)[C@H]2O)[C@](C)(OC)C[C@@H](C)/C(=N\OCCNCCN(C)C)[C@H](C)[C@@H](O)[C@]1(C)O |
| 1.2 µg/mL (≈ 1.91 µM) | 0.08 µg/mL (≈ 0.127 µM) | 40 µg/mL (≈ 63.7 µM) | 10 µg/mL (≈ 15.9 µM) | 0.15 µg/mL (≈ 0.239 µM) | 40 µg/mL (≈ 63.7 µM) | 1.2 µg/mL (≈ 1.91 µM) | 10 µg/mL (≈ 15.9 µM) | 1.2 µg/mL (≈ 1.91 µM) | 40 µg/mL (≈ 63.7 µM) | 40 µg/mL (≈ 63.7 µM) | CC[C@H]1OC(=O)[C@H](C)C(=O)[C@H](C)[C@@H](O[C@@H]2O[C@H](C)C[C@H](N(C)C)[C@H]2O)[C@](C)(OC)C[C@@H](C)C(=O)[C@H](C)[C@H]2N(N)C(=O)O[C@]12C |
| 0.6 µg/mL (≈ 0.732 µM) | 0.02 µg/mL (≈ 0.0244 µM) | 0.6 µg/mL (≈ 0.732 µM) | 5 µg/mL (≈ 6.1 µM) | 0.04 µg/mL (≈ 0.0488 µM) | 0.15 µg/mL (≈ 0.183 µM) | 0.3 µg/mL (≈ 0.366 µM) | 1.2 µg/mL (≈ 1.46 µM) | 0.08 µg/mL (≈ 0.0976 µM) | 40 µg/mL (≈ 48.8 µM) | 40 µg/mL (≈ 48.8 µM) | CC[C@H]1OC(=O)[C@H](C)C(=O)[C@H](C)[C@@H](O[C@@H]2O[C@H](C)C[C@H](N(C)C)[C@H]2O)[C@](C)(OC)C[C@@H](C)/C(=N\OC2CCCN(CCCc3ccc(O)cc3)C2)[C@H](C)[C@@H](O)[C@]1(C)O (some centres undefined) |
| 0.6 µg/mL (≈ 0.979 µM) | 0.02 µg/mL (≈ 0.0326 µM) | 5 µg/mL (≈ 8.16 µM) | 5 µg/mL (≈ 8.16 µM) | 0.04 µg/mL (≈ 0.0653 µM) | 2.5 µg/mL (≈ 4.08 µM) | 10 µg/mL (≈ 16.3 µM) | 5 µg/mL (≈ 8.16 µM) | 0.6 µg/mL (≈ 0.979 µM) | 40 µg/mL (≈ 65.3 µM) | 40 µg/mL (≈ 65.3 µM) | CC[C@H]1OC(=O)[C@H](C)C(=O)[C@H](C)[C@@H](O[C@@H]2O[C@H](C)C[C@H](N(C)C)[C@H]2O)[C@](C)(OC)C[C@@H](C)C(=O)[C@H](C)[C@H]2NC(=O)O[C@@]21C |
| 0.08 µg/mL (≈ 0.0968 µM) | 0.02 µg/mL (≈ 0.0242 µM) | 0.6 µg/mL (≈ 0.726 µM) | 1.2 µg/mL (≈ 1.45 µM) | 0.02 µg/mL (≈ 0.0242 µM) | 0.02 µg/mL (≈ 0.0242 µM) | 0.04 µg/mL (≈ 0.0484 µM) | 1.2 µg/mL (≈ 1.45 µM) | 0.08 µg/mL (≈ 0.0968 µM) | 40 µg/mL (≈ 48.4 µM) | 40 µg/mL (≈ 48.4 µM) | CC[C@H]1OC(=O)[C@H](C)C(=O)[C@H](C)[C@@H](O[C@@H]2O[C@H](C)C[C@H](N(C)C)[C@H]2O)[C@](C)(OC)C[C@@H](C)C(=O)[C@H](C)[C@H]2N(CCCCc3ccnc4ccc(OC)cc34)C(=O)O[C@]12C |
| 40 µg/mL (≈ 57.7 µM) | 0.3 µg/mL (≈ 0.433 µM) | 40 µg/mL (≈ 57.7 µM) | 40 µg/mL (≈ 57.7 µM) | 0.6 µg/mL (≈ 0.866 µM) | 40 µg/mL (≈ 57.7 µM) | 40 µg/mL (≈ 57.7 µM) | 40 µg/mL (≈ 57.7 µM) | 2.5 µg/mL (≈ 3.61 µM) | 40 µg/mL (≈ 57.7 µM) | 40 µg/mL (≈ 57.7 µM) | CC[C@H]1OC(=O)[C@H](C)C(=O)[C@H](C)[C@@H](O[C@@H]2O[C@H](C)C[C@H](N(C)C)[C@H]2O)[C@](C)(OC)C[C@@H](C)/C(=N\OCc2ccccc2)[C@H](C)[C@@H](O)[C@]1(C)O |
